What was measured:
Format in all cases: functional, cell-based
SW480 = assay: Cytotoxicity against human SW480 cells after 48 hrs by MTT assay; conditions: SW480, 48 h
Procedure, shortened: (§1)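 Human tumour cells were seeded in 96-well plates at an initial density of 1 × 10^5 cells/mL. Adherent lines were allowed to attach for 12 h before dosing, and HL-60 suspension cells were seeded just before dosing. Cells were exposed to […], 0.32, 1.6, 8 and 40 μM for 48 h, in triplicate, with cisplatin and paclitaxel as positive controls. Viability was read by MTT and growth curves were plotted.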

HL-60 = assay: Cytotoxicity against human HL60 cells after 48 hrs by MTT assay; conditions: HL-60, 48 h; procedure, shortened: as §1
MCF7 = assay: Cytotoxicity against human MCF7 cells after 48 hrs by MTT assay; conditions: MCF7, 48 h; procedure, shortened: as §1
SMMC-7721 = assay: Cytotoxicity against human SMMC7721 cells after 48 hrs by MTT assay; conditions: SMMC-7721, 48 h; procedure, shortened: as §1
A549 = assay: Cytotoxicity against human A549 cells after 48 hrs by MTT assay; conditions: A549, 48 h; procedure, shortened: as §1

| Structure (SMILES) | IC50 (SW480) [µM] | IC50 (HL-60) [µM] | IC50 (MCF7) [µM] | IC50 (SMMC-7721) [µM] | IC50 (A549) [µM] |
| --- | --- | --- | --- | --- | --- |
| O=C1C[C@@H]2OCC=C3C[N+]4([O-])CC[C@]56c7ccccc7N1[C@H]5[C@H]2[C@H]3C[C@@H]64 (stereo not given in full) | > 40 | > 40 | > 40 | > 40 | > 40 |
| COc1ccc2c(c1)[C@@]13CCN4CC5=CCO[C@H]6CC(=O)N2[C@H]1[C@H]6[C@H]5C[C@H]43 | > 40 | > 40 | > 40 | > 40 | > 40 |
| COC1=C2CN(C)CC[C@]34C(=O)C[C@@H]2[C@H]2[C@H](CC(=O)N(c5ccccc53)[C@@H]24)OC1 | > 40 | > 40 | > 40 | > 40 | > 40 |
| COc1ccc2c(c1)N1C(=O)C[C@@H]3OCC=C4CN5CC[C@]26[C@@H]5C[C@@H]4[C@@H]3[C@H]16 | > 40 | > 40 | > 40 | > 40 | > 40 |
| COc1cc2c(cc1OC)[C@@]13CC[N+]4([O-])CC5=CCO[C@H]6CC(=O)N2[C@H]1[C@H]6[C@H]5C[C@@H]34 (stereo not given in full) | > 40 | > 40 | > 40 | > 40 | > 40 |
| C/C=C1/CN2CC[C@@]34c5ccccc5N5/C=C6/[C@H]7C[C@@H]8N(CC[C@@]89c8ccccc8N(/C=C(/[C@H]1C[C@H]23)[C@H]54)[C@@H]69)C/C7=C/C [BISNORDIHYDROTOXIFERINE] | > 40 | > 40 | > 40 | > 40 | > 40 |
| COc1cc2c(cc1OC)[C@@]13CCN4CC5=CCO[C@H]6CC(=O)N2[C@H]1[C@H]6[C@H]5C[C@H]43 [BRUCINE] | > 40 | > 40 | > 40 | > 40 | > 40 |
| CN1CC[C@]23C(=O)C[C@H]4C(=CCO[C@H]5CC(=O)N(c6ccccc62)[C@H]3[C@H]54)C1 [ICAJINE] | > 40 | > 40 | > 40 | > 40 | > 40 |
| COc1cc2c(cc1OC)[C@]13CCN4C/C(=C/CO)[C@H](C[C@H]41)C1=CCC(=O)N2[C@@H]13 [ISOBRUCINE] | > 40 | > 40 | > 40 | > 40 | > 40 |
| O=C1CC=C2[C@H]3C[C@@H]4N(CC[C@@]45c4ccccc4N1[C@@H]25)C/C3=C/CO [ISOSTRYCHNINE] | > 40 | > 40 | > 40 | > 40 | > 40 |
| COc1cc2c(cc1OC)[C@@]13CCN(C)CC4=CCO[C@H]5CC(=O)N2[C@H]1[C@H]5[C@H]4CC3=O [NOVACINE] | > 40 | > 40 | > 40 | > 40 | > 40 |
| COc1cc2c(cc1OC)[C@@]13CCN4CC5=CCO[C@H]6CC(=O)N2[C@H]1[C@H]6[C@H]5C[C@]43O [PSEUDOBRUCINE] | > 40 | > 40 | > 40 | > 40 | > 40 |
| O=C1C[C@@H]2OCC=C3CN4CC[C@]56c7ccccc7N1[C@H]5[C@H]2[C@H]3C[C@]46O [PSEUDOSTRYCHNINE] | > 40 | > 40 | > 40 | > 40 | > 40 |
| C[N+]12CC[C@@]34c5ccccc5N5C(=O)C[C@@H]6OCC=C(C1)[C@H](C[C@@H]32)[C@@H]6[C@H]54 (stereo not given in full) [STRYCHNINE METHIODIDE] | > 40 | > 40 | > 40 | > 40 | > 40 |
| O=C1C[C@@H]2OCC=C3CN4CC[C@]56c7ccccc7N1[C@H]5[C@H]2[C@H]3C[C@H]46 [STRYCHNINE] | > 40 | > 40 | > 40 | > 40 | > 40 |
| COc1cc2c3c4n(c2cc1OC)C(=O)C[C@@H]1OCC=C2CN(CC3)C(=O)C[C@@H]2[C@H]41 [STRYNUXLINE A] | 13.3 | 7.15 | 12.2 | 9.4 | 17.1 |
| O=C1C[C@H]2C3=CCO[C@H]4CC(=O)n5c(c(c6ccccc65)CCN1C3)[C@H]42 [STRYNUXLINE B] | 19 | 16.5 | 11.2 | 15.7 | 18.1 |
| CN1CC[C@]23C(=O)C[C@H]4C(=CCO[C@H]5CC(=O)N(c6c(O)cccc62)[C@H]3[C@H]54)C1 [VOMICINE] | > 40 | > 40 | > 40 | > 40 | > 40 |

From ChEMBL document CHEMBL2163304, “Strynuxlines A and B, alkaloids with an unprecedented carbon skeleton from Strychnos nux-vomica” (J Nat Prod, 2012)
